Measured values: ChEMBL document CHEMBL1158767, “Cytotoxic steroidal saponins from the rhizomes of Asparagus oligoclonos” (J Nat Prod, 2005)
≈ marks a conversion by molar mass, not a printed value.

Experiments:
Format in all cases: functional, cell-based
SK-OV-3 = assay: Cytotoxicity against human SKOV3 cells by SRB assay
Method in brief: (§1)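 Standard sulforhodamine B assay on a panel of human tumour lines: A549 lung carcinoma, SK-OV-3 ovarian adenocarcinoma (from malignant ascites), SK-MEL-2 malignant melanoma (skin metastasis, thigh), XF-498 central nervous system tumour, and HCT 15 colon adenocarcinoma. Testing was done by an external pharmacology group.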

SK-MEL-2 = assay: Cytotoxicity against human SK-MEL-2 cells by SRB assay; method in brief: as §1
XF498 = assay: Cytotoxicity against human XF498 cells by SRB assay; method in brief: as §1
HCT-15 = assay: Cytotoxicity against human HCT15 cells by SRB assay; method in brief: as §1
A549 = assay: Cytotoxicity against human A549 cells by SRB assay

| SMILES | IC50 (SK-OV-3) | IC50 (SK-MEL-2) | IC50 (XF498) | IC50 (HCT-15) | IC50 (A549) |
| --- | --- | --- | --- | --- | --- |
| COc1cccc2c1C(=O)c1c(O)c3c(c(O)c1C2=O)C[C@@](O)(C(=O)CO)C[C@@H]3O[C@H]1C[C@H](N)[C@H](O)[C@H](C)O1 [DOXORUBICIN] | 0.18 µg/mL (≈ 0.331 µM) | 0.03 µg/mL (≈ 0.0552 µM) | 0.12 µg/mL (≈ 0.221 µM) | 0.08 µg/mL (≈ 0.147 µM) |  |
| C[C@H]1CC[C@@]2(OC1)O[C@H]1C[C@H]3[C@@H]4CC[C@@H]5C[C@@H](O[C@@H]6O[C@H](CO)[C@@H](O)[C@H](O)[C@H]6O[C@@H]6O[C@@H](CO)[C@H](O)[C@H](O)[C@H]6O)CC[C@]5(C)[C@H]4CC[C@]3(C)[C@H]1[C@@H]2C (relative stereo) [ASPARANIN A] | 2.43 µg/mL (≈ 3.28 µM) | 2.41 µg/mL (≈ 3.25 µM) | 2.56 µg/mL (≈ 3.46 µM) | 2.47 µg/mL (≈ 3.33 µM) | 2.05 µg/mL (≈ 2.77 µM) |
| C[C@H]1CC[C@@]2(OC1)O[C@H]1C[C@H]3[C@@H]4CC[C@@H]5C[C@@H](O[C@@H]6O[C@H](CO)[C@@H](O[C@@H]7O[C@@H](C)[C@H](O)[C@@H](O)[C@H]7O)[C@H](O)[C@H]6O[C@@H]6OC[C@@H](O)[C@H](O)[C@H]6O)CC[C@]5(C)[C@H]4CC[C@]3(C)[C@@]1(O)[C@@H]2C (relative stereo) [ASPAOLIGONIN B] | 2.73 µg/mL (≈ 3.13 µM) | 2.59 µg/mL (≈ 2.97 µM) | 2.51 µg/mL (≈ 2.88 µM) | 2.57 µg/mL (≈ 2.94 µM) | 2.55 µg/mL (≈ 2.92 µM) |
| C[C@H]1CC[C@@]2(OC1)O[C@H]1C[C@H]3[C@@H]4CC[C@@H]5C[C@@H](O[C@@H]6O[C@H](CO)[C@@H](O)[C@H](O)[C@H]6O[C@@H]6O[C@@H](CO)[C@H](O)[C@H](O)[C@H]6O)CC[C@]5(C)[C@H]4CC[C@]3(C)[C@@]1(O)[C@@H]2C (relative stereo) [ASPAOLIGONIN A] | 2.66 µg/mL (≈ 3.51 µM) | 2.53 µg/mL (≈ 3.34 µM) | 2.84 µg/mL (≈ 3.75 µM) | 2.59 µg/mL (≈ 3.42 µM) | 2.25 µg/mL (≈ 2.97 µM) |
